In ChEMBL document CHEMBL3871280, “Bis(N-amidinohydrazones) and N-(amidino)-N'-aryl-bishydrazones: New classes of antibacterial/antifungal agents” (Bioorg Med Chem, 2017):
Converted amounts (≈) assume the structure as drawn.

Tests used:
Enterococcus = assay: Antibacterial activity against vancomycin-resistant Enterococcus; format: functional
How it was run: (§1)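 Values were set in μM and converted to μg/mL for presentation. Amikacin, ampicillin and ofloxacin served as positive controls.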

Escherichia coli = assay: Antibacterial activity against Escherichia coli MC1061; format: functional; how it was run: as §1
Bacillus subtilis = assay: Antibacterial activity against Bacillus subtilis 168; format: functional; settings: subsp. subtilis str. 168
Acinetobacter baumannii = assay: Antibacterial activity against Acinetobacter baumannii ATCC 19606; format: functional
Staphylococcus aureus = assay: Antibacterial activity against methicillin-resistant Staphylococcus aureus; format: functional; how it was run: as §1
[1] = Antibacterial activity against Salmonella enterica ATCC 14028; format: functional
Pseudomonas aeruginosa = assay: Antibacterial activity against Pseudomonas aeruginosa ATCC 27853; format: functional
Enterobacter cloacae = assay: Antibacterial activity against Enterobacter cloacae ATCC 13047; format: functional; settings: subsp. cloacae ATCC 13047
Listeria monocytogenes = assay: Antibacterial activity against Listeria monocytogenes ATCC 19115; format: functional
[2] = test system: Mycolicibacterium smegmatis; assay: Antimycobacterial activity against Mycobacterium smegmatis MC2 155; format: functional; settings: str. MC2 155; how it was run: as §1
Klebsiella pneumoniae = assay: Antibacterial activity against Klebsiella pneumoniae ATCC 27736; format: functional
[3] = Cytotoxicity against human BEAS2B cells assessed as reduction in cell survival; format: toxicity, cell-based; settings: beas-2b
[4] = Antifungal activity against fluconazole/itraconazole/voriconazole-resistant Candida albicans ATCC 64124; format: functional
[5] = Cytotoxicity against human A549 cells assessed as reduction in cell survival; format: toxicity, cell-based
[6] = Antifungal activity against fluconazole/itraconazole/voriconazole-susceptible Candida albicans ATCC 2310; format: functional
Candida albicans = assay: Antifungal activity against Candida albicans ATCC 1003; format: functional
[7] = Antifungal activity against fluconazole/itraconazole/voriconazole-resistant Candida albicans ATCC 1237; format: functional
[8] = Antifungal activity against fluconazole/itraconazole/voriconazole-resistant Candida albicans ATCC 10231; format: functional
[9] = Antifungal activity against fluconazole/itraconazole/voriconazole-resistant Candida albicans ATCC 90819; format: functional
[10] = Antifungal activity against fluconazole/itraconazole/voriconazole-susceptible Candida albicans ATCC 2876; format: functional

CC1(C)S[C@@H]2[C@H](NC(=O)[C@H](N)c3ccccc3)C(=O)N2[C@H]1C(=O)O [AMPICILLIN]
MIC (Enterococcus): 250 µM (≈ 87.4 µg/mL) | MIC (Escherichia coli): > 250 µM | MIC (Bacillus subtilis): > 250 µM | MIC (Acinetobacter baumannii): > 250 µM | MIC (Staphylococcus aureus): 250 µM (≈ 87.4 µg/mL) | MIC [1]: 250 µM (≈ 87.4 µg/mL) | MIC (Pseudomonas aeruginosa): > 250 µM | MIC (Enterobacter cloacae): > 250 µM | MIC (Listeria monocytogenes): 250 µM (≈ 87.4 µg/mL) | MIC [2]: > 250 µM | MIC (Klebsiella pneumoniae): > 250 µM

NCC[C@H](O)C(=O)N[C@@H]1C[C@H](N)[C@@H](O[C@H]2O[C@H](CN)[C@@H](O)[C@H](O)[C@H]2O)[C@H](O)[C@H]1O[C@H]1O[C@H](CO)[C@@H](O)[C@H](N)[C@H]1O [AMIKACIN]
MIC (Enterococcus): 125 µM (≈ 73.2 µg/mL) | MIC (Escherichia coli): 31.3 µM (≈ 18.3 µg/mL) | MIC (Bacillus subtilis): 3.9 to 15.6 µM (≈ 2.28 to 9.14 µg/mL) | MIC (Acinetobacter baumannii): 31.3 µM (≈ 18.3 µg/mL) | MIC (Staphylococcus aureus): 31.3 µM (≈ 18.3 µg/mL) | MIC [1]: 3.9 to 7.8 µM (≈ 2.28 to 4.57 µg/mL) | MIC (Pseudomonas aeruginosa): 62.5 µM (≈ 36.6 µg/mL) | MIC (Enterobacter cloacae): 62.5 µM (≈ 36.6 µg/mL) | MIC (Listeria monocytogenes): 3.9 µM (≈ 2.28 µg/mL) | MIC [2]: 15.6 µM (≈ 9.14 µg/mL) | MIC (Klebsiella pneumoniae): 31.3 µM (≈ 18.3 µg/mL)

C[C@@H]1[C@H](O)[C@@H](C)/C=C/C=C/C=C/C=C/C=C/C=C/C=C/[C@H](O[C@@H]2O[C@H](C)[C@@H](O)[C@H](N)[C@@H]2O)C[C@@H]2O[C@](O)(C[C@@H](O)C[C@@H](O)[C@H](O)CC[C@@H](O)C[C@@H](O)CC(=O)O[C@H]1C)C[C@H](O)[C@H]2C(=O)O [AMPHOTERICIN B]
IC50 [3]: 17.7 µg/mL (≈ 19.2 µM) | MIC [4]: 2.1 to 4.2 µM (≈ 1.94 to 3.88 µg/mL) | IC50 [5]: 18.2 µg/mL (≈ 19.7 µM)

N=C(N)N/N=C/c1ccc(-c2ccc(/C=N/Nc3ccc(Cl)cc3Cl)cc2)cc1
MIC (Enterococcus): 7.8 µM (≈ 3.32 µg/mL) | MIC [6]: 16.8 µM (≈ 7.15 µg/mL) | MIC (Escherichia coli): > 500 µM | MIC (Bacillus subtilis): > 500 µM | MIC (Acinetobacter baumannii): > 500 µM | MIC (Staphylococcus aureus): 7.8 µM (≈ 3.32 µg/mL) | MIC (Candida albicans): 16.8 µM (≈ 7.15 µg/mL) | MIC [7]: 33.8 µM (≈ 14.4 µg/mL) | MIC [8]: 16.8 µM (≈ 7.15 µg/mL) | MIC [1]: > 500 µM | MIC (Pseudomonas aeruginosa): > 500 µM | MIC [9]: 67.8 µM (≈ 28.8 µg/mL) | MIC (Enterobacter cloacae): > 500 µM | MIC [4]: 67.8 µM (≈ 28.8 µg/mL) | MIC (Listeria monocytogenes): 7.8 µM (≈ 3.32 µg/mL) | MIC [10]: 33.8 µM (≈ 14.4 µg/mL) | MIC [2]: 3.9 µM (≈ 1.66 µg/mL) | MIC (Klebsiella pneumoniae): > 500 µM

C/C(=N\NC(=N)N)c1ccc(Oc2ccc(/C(C)=N/NC(=N)N)cc2)cc1.Cl.Cl
MIC (Enterococcus): 3.9 µM | MIC [6]: 17.8 µM | MIC (Escherichia coli): 125 µM | MIC (Bacillus subtilis): 125 µM | MIC (Acinetobacter baumannii): 62.5 µM | IC50 [3]: 2.9 µg/mL | MIC (Staphylococcus aureus): 125 µM | MIC (Candida albicans): 17.8 µM | MIC [7]: 17.8 µM | MIC [8]: 17.8 µM | MIC [1]: 125 µM | MIC (Pseudomonas aeruginosa): 62.5 µM | MIC [9]: 17.8 µM | MIC (Enterobacter cloacae): 250 µM | MIC [4]: 17.8 µM | MIC (Listeria monocytogenes): 62.5 µM | MIC [10]: 8.9 µM | MIC [2]: 125 to 250 µM | IC50 [5]: 3.9 µg/mL | MIC (Klebsiella pneumoniae): 62.5 µM

C/C(=N\NC(=N)N)c1ccc(/C(C)=N/NC(=N)N)cc1
MIC (Enterococcus): 125 µM (≈ 34.3 µg/mL) | MIC [6]: > 90.1 µM | MIC (Escherichia coli): > 500 µM | MIC (Bacillus subtilis): 250 µM (≈ 68.6 µg/mL) | MIC (Acinetobacter baumannii): 500 µM (≈ 137 µg/mL) | MIC (Staphylococcus aureus): > 500 µM | MIC (Candida albicans): > 90.1 µM | MIC [7]: > 90.1 µM | MIC [8]: > 90.1 µM | MIC [1]: 250 to 500 µM (≈ 68.6 to 137 µg/mL) | MIC (Pseudomonas aeruginosa): 250 µM (≈ 68.6 µg/mL) | MIC [9]: > 90.1 µM | MIC (Enterobacter cloacae): > 500 µM | MIC [4]: 90.1 µM (≈ 24.7 µg/mL) | MIC (Listeria monocytogenes): 250 µM (≈ 68.6 µg/mL) | MIC [10]: > 90.1 µM | MIC [2]: > 500 µM | MIC (Klebsiella pneumoniae): 500 µM (≈ 137 µg/mL)

CC1COc2c(N3CCN(C)CC3)c(F)cc3c(=O)c(C(=O)O)cn1c23 (stereo not given) [OFLOXACIN]
MIC (Enterococcus): 7.8 µM (≈ 2.82 µg/mL) | MIC (Escherichia coli): 3.9 to 7.8 µM (≈ 1.41 to 2.82 µg/mL) | MIC (Bacillus subtilis): ≤ 0.5 µM | MIC (Acinetobacter baumannii): ≤ 0.5 µM | MIC (Staphylococcus aureus): 1 µM (≈ 0.361 µg/mL) | MIC [1]: 15.6 to 31.3 µM (≈ 5.64 to 11.3 µg/mL) | MIC (Pseudomonas aeruginosa): 3.9 µM (≈ 1.41 µg/mL) | MIC (Enterobacter cloacae): ≤ 0.5 µM | MIC (Listeria monocytogenes): 1 µM (≈ 0.361 µg/mL) | MIC [2]: 15.6 µM (≈ 5.64 µg/mL) | MIC (Klebsiella pneumoniae): 15.6 to 31.3 µM (≈ 5.64 to 11.3 µg/mL)

C/C(=N\NC(=N)N)c1ccc(-c2ccc(/C(C)=N/Nc3ccccc3Cl)cc2)cc1
MIC (Enterococcus): 3.9 µM (≈ 1.63 µg/mL) | MIC [6]: 34.3 µM (≈ 14.4 µg/mL) | MIC (Escherichia coli): 500 µM (≈ 209 µg/mL) | MIC (Bacillus subtilis): 62.5 to 125 µM (≈ 26.2 to 52.4 µg/mL) | MIC (Acinetobacter baumannii): 62.5 µM (≈ 26.2 µg/mL) | MIC (Staphylococcus aureus): 125 µM (≈ 52.4 µg/mL) | MIC (Candida albicans): 34.3 µM (≈ 14.4 µg/mL) | MIC [7]: 34.3 µM (≈ 14.4 µg/mL) | MIC [8]: 34.3 µM (≈ 14.4 µg/mL) | MIC [1]: 62.5 to 125 µM (≈ 26.2 to 52.4 µg/mL) | MIC (Pseudomonas aeruginosa): 500 µM (≈ 209 µg/mL) | MIC [9]: 34.3 µM (≈ 14.4 µg/mL) | MIC (Enterobacter cloacae): 500 µM (≈ 209 µg/mL) | MIC [4]: 68.7 µM (≈ 28.8 µg/mL) | MIC (Listeria monocytogenes): 62.5 to 125 µM (≈ 26.2 to 52.4 µg/mL) | MIC [10]: 34.3 µM (≈ 14.4 µg/mL) | MIC [2]: 500 µM (≈ 209 µg/mL) | MIC (Klebsiella pneumoniae): 62.5 to 125 µM (≈ 26.2 to 52.4 µg/mL)
